Measurements from ChEMBL document CHEMBL1125605 (1991).
≈ marks a conversion by molar mass, not a printed value.

What was measured:
Type in all cases: functional
E6SM [1] = assay: Concentration required to inhibit HSV-1 (McIntyre) induced cytopathogenicity in E6SM cells by 50%.; conditions: Homo sapiens
E6SM [2] = assay: Concentration required to cause a microscopically detectable alteration of normal cell morphology in E6SM cells; conditions: Homo sapiens; read-out: MIC
How it was run: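 Uninfected E6SM human embryonic skin-muscle fibroblasts were exposed to compound and examined under the microscope. The value is the minimum concentration that caused a detectable alteration of normal cell morphology.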

HEL [3] = assay: Concentration required to cause 50% reduction in HEL cell growth.; conditions: Homo sapiens; read-out: MIC
How it was run: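 Cytotoxicity was measured as inhibition of growth of HEL human embryonic lung fibroblasts. The value is the compound concentration that reduced cell growth by 50%.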

HEL [4] = assay: Concentration required to inhibit VZV (YS) induced cytopathogenicity in HEL cells by 50%.; conditions: Homo sapiens
E6SM [5] = assay: Concentration required to inhibit HSV-2(lyons) induced cytopathogenicity in E6SM cells by 50%.; conditions: Homo sapiens
HEL [6] = assay: Concentration required to inhibit CMV (AD-169) induced cytopathogenicity in HEL cells by 50%.; conditions: Homo sapiens
HEL [7] = assay: Concentration required to inhibit TK-VZV (07-1) induced cytopathogenicity in HEL cells by 50%.; conditions: Homo sapiens
E6SM [8] = assay: Concentration required to inhibit HSV-1 (F) induced cytopathogenicity in E6SM cells by 50%.; conditions: Homo sapiens
HEL [9] = assay: Concentration required to inhibit CMV (Davis) induced cytopathogenicity in HEL cells by 50%.; conditions: Homo sapiens
HEL [10] = assay: Concentration required to inhibit VZV (oka) induced cytopathogenicity in HEL cells by 50%.; conditions: Homo sapiens
E6SM [11] = assay: Concentration required to inhibit TK-HSV-1 (B2006) induced cytopathogenicity in E6SM cells by 50%.; conditions: Homo sapiens
E6SM [12] = assay: Concentration required to inhibit TK-HSV-1 (VMW1837) induced cytopathogenicity in E6SM cells by 50%.; conditions: Homo sapiens
E6SM [13] = assay: Concentration required to inhibit HSV-2(196) induced cytopathogenicity in E6SM cells by 50%.; conditions: Homo sapiens
E6SM [14] = assay: Concentration required to inhibit HSV-2(G) induced cytopathogenicity in E6SM cells by 50%.; conditions: Homo sapiens
E6SM [15] = assay: Concentration required to inhibit HSV-1 (KOS) induced cytopathogenicity in E6SM cells by 50%.; conditions: Homo sapiens
HEL [16] = assay: Concentration required to inhibit TK-VZV (YSR) induced cytopathogenicity in HEL cells by 50%.; conditions: Homo sapiens
E6SM [17] = assay: oncentration required to inhibit VV induced cytopathogenicity in E6SM cells by 50%.; conditions: Homo sapiens
E6SM [18] = assay: Concentration required to inhibit VSV induced cytopathogenicity in E6SM cells by 50%.; conditions: Homo sapiens
How it was run: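 Antiviral assay in E6SM human embryonic skin-muscle fibroblasts, with cells infected by vesicular stomatitis virus (VSV) in microtiter plates. Virus-induced cytopathogenicity is assessed. The value is the compound concentration that reduces VSV-induced cytopathogenicity by 50%.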

SMILES	MIC (E6SM [1]) [µg/mL]	minimum cytotoxic concentration (morphology alteration) (E6SM [2]) [µg/mL]	CC50 (50% cell growth inhibitory concentration) (HEL [3]) [µg/mL]	MIC (HEL [4]) [µg/mL]	MIC (E6SM [5]) [µg/mL]	MIC (HEL [6]) [µg/mL]	MIC (HEL [7]) [µg/mL]	MIC (E6SM [8]) [µg/mL]	MIC (HEL [9]) [µg/mL]	MIC (HEL [10]) [µg/mL]	MIC (E6SM [11]) [µg/mL]	MIC (E6SM [12]) [µg/mL]	MIC (E6SM [13]) [µg/mL]	MIC (E6SM [14]) [µg/mL]	MIC (E6SM [15]) [µg/mL]	MIC (HEL [16]) [µg/mL]	MIC (E6SM [17]) [µg/mL]	MIC (E6SM [18]) [µg/mL]
Cn1ccnc1-c1cn([C@H]2C[C@H](O)[C@@H](CO)O2)c(=O)[nH]c1=O	> 200	> 200	> 200	> 400	> 200	> 400	> 400	> 200	> 400	> 400	> 200	> 200	> 200	> 200	> 200	> 400	> 200	–
O=c1[nH]c(=O)n([C@@H]2C[C@@H](O)[C@@H](CO)O2)cc1-c1ccco1	70 (≈ 238 µM)	> 400	110 (≈ 374 µM)	240 (≈ 816 µM)	150 (≈ 510 µM)	> 100	260 (≈ 884 µM)	40 (≈ 136 µM)	> 100	210 (≈ 714 µM)	> 200	70 (≈ 238 µM)	150 (≈ 510 µM)	300 (≈ 1020 µM)	55 (≈ 187 µM)	240 (≈ 816 µM)	300 (≈ 1020 µM)	–
O=c1[nH]c(=O)n([C@@H]2C[C@H](O)[C@@H](CO)O2)cc1-c1cccs1	–	> 400	180 (≈ 580 µM)	> 100	100 (≈ 322 µM)	> 100	85 (≈ 274 µM)	–	–	75 (≈ 242 µM)	> 200	150 (≈ 483 µM)	150 (≈ 483 µM)	> 300	> 200	80 (≈ 258 µM)	> 200	–
O=c1[nH]c(=O)n([C@H]2C[C@H](O)[C@@H](CO)O2)cc1-c1ccc(Br)o1	0.2 (≈ 0.536 µM)	> 400	125 (≈ 335 µM)	3 (≈ 8.04 µM)	300 (≈ 804 µM)	> 100	> 100	0.1 (≈ 0.268 µM)	> 100	3 (≈ 8.04 µM)	100 (≈ 268 µM)	–	150 (≈ 402 µM)	150 (≈ 402 µM)	0.15 (≈ 0.402 µM)	> 100	70 (≈ 188 µM)	> 200
O=c1[nH]c(=O)n([C@H]2C[C@H](O)[C@@H](CO)O2)cc1-c1ccc(Br)s1	0.02 (≈ 0.0514 µM)	> 400	155 (≈ 398 µM)	0.03 (≈ 0.0771 µM)	150 (≈ 385 µM)	> 100	> 40	0.07 (≈ 0.18 µM)	> 100	0.03 (≈ 0.0771 µM)	150 (≈ 385 µM)	150 (≈ 385 µM)	> 200	150 (≈ 385 µM)	0.03 (≈ 0.0771 µM)	> 40	70 (≈ 180 µM)	–
CC1[C@@H](O)[C@@H](CO)O[C@@H]1n1cc(I)c(=O)[nH]c1=O (stereo partly drawn)	300 (≈ 815 µM)	> 400	> 200	10 (≈ 27.2 µM)	300 (≈ 815 µM)	400 (≈ 1090 µM)	90 (≈ 244 µM)	300 (≈ 815 µM)	–	15 (≈ 40.7 µM)	300 (≈ 815 µM)	150 (≈ 407 µM)	300 (≈ 815 µM)	300 (≈ 815 µM)	300 (≈ 815 µM)	170 (≈ 462 µM)	> 400	300 (≈ 815 µM)
O=c1[nH]c(=O)n([C@H]2C[C@H](O)[C@@H](CO)O2)cc1-c1ccc(Cl)o1	0.4 (≈ 1.22 µM)	> 400	105 (≈ 319 µM)	3 (≈ 9.13 µM)	150 (≈ 456 µM)	> 100	> 100	0.2 (≈ 0.608 µM)	> 100	2.5 (≈ 7.61 µM)	150 (≈ 456 µM)	150 (≈ 456 µM)	150 (≈ 456 µM)	150 (≈ 456 µM)	0.2 (≈ 0.608 µM)	> 100	45 (≈ 137 µM)	> 200
O=c1[nH]c(=O)n(C2O[C@H](CO)[C@@H](O)[C@@H]2O)cc1-c1cccs1 (stereo partly drawn)	0.07 (≈ 0.215 µM)	> 400	> 200	6.5 (≈ 19.9 µM)	20 (≈ 61.3 µM)	250 (≈ 766 µM)	370 (≈ 1130 µM)	0.2 (≈ 0.613 µM)	250 (≈ 766 µM)	5.5 (≈ 16.9 µM)	> 400	> 400	100 (≈ 306 µM)	20 (≈ 61.3 µM)	0.2 (≈ 0.613 µM)	> 400	> 400	–
O=c1[nH]c(=O)n([C@H]2C[C@H](O)[C@@H](CO)O2)cc1-c1ccco1	0.2 (≈ 0.68 µM)	> 400	100 (≈ 340 µM)	7 (≈ 23.8 µM)	> 400	> 400	155 (≈ 527 µM)	0.2 (≈ 0.68 µM)	> 400	4 (≈ 13.6 µM)	150 (≈ 510 µM)	300 (≈ 1020 µM)	> 400	200 (≈ 680 µM)	0.2 (≈ 0.68 µM)	220 (≈ 748 µM)	–	300 (≈ 1020 µM)
O=c1[nH]c(=O)n([C@H]2C[C@H](O)[C@@H](CO)O2)cc1-c1ccc(Cl)s1	0.004 (≈ 0.0116 µM)	> 400	> 50	0.02 (≈ 0.058 µM)	> 200	> 40	35 (≈ 102 µM)	0.04 (≈ 0.116 µM)	–	0.02 (≈ 0.058 µM)	> 200	> 200	> 200	> 200	0.02 (≈ 0.058 µM)	65 (≈ 189 µM)	> 200	–
Nc1nc(=O)n([C@H]2C[C@H](O)[C@@H](CO)O2)cc1-c1cccs1	0.07 (≈ 0.226 µM)	> 200	45 (≈ 145 µM)	4 (≈ 12.9 µM)	20 (≈ 64.7 µM)	60 (≈ 194 µM)	8 (≈ 25.9 µM)	0.4 (≈ 1.29 µM)	40 (≈ 129 µM)	3 (≈ 9.7 µM)	> 100	> 100	20 (≈ 64.7 µM)	45 (≈ 145 µM)	1.3 (≈ 4.2 µM)	30 (≈ 97 µM)	20 (≈ 64.7 µM)	–
O=c1[nH]c(=O)n([C@H]2C[C@H](O)[C@@H](CO)O2)cc1-c1cccs1	0.1 (≈ 0.322 µM)	> 400	> 200	41 (≈ 132 µM)	100 (≈ 322 µM)	250 (≈ 806 µM)	180 (≈ 580 µM)	0.2 (≈ 0.644 µM)	250 (≈ 806 µM)	18 (≈ 58 µM)	300 (≈ 967 µM)	150 (≈ 483 µM)	150 (≈ 483 µM)	250 (≈ 806 µM)	0.45 (≈ 1.45 µM)	> 400	> 400	–
O=c1[nH]c(=O)n([C@H]2C[C@H](O)[C@@H](CO)O2)cc1/C=C/Br [BRIVUDINE]	0.02 (≈ 0.06 µM)	> 400	–	0.001 (≈ 0.003 µM)	10 (≈ 30 µM)	250 (≈ 750 µM)	> 40	0.02 (≈ 0.06 µM)	250 (≈ 750 µM)	0.001 (≈ 0.003 µM)	20 (≈ 60 µM)	4 (≈ 12 µM)	> 400	20 (≈ 60 µM)	0.02 (≈ 0.06 µM)	> 40	0.07 (≈ 0.21 µM)	400 (≈ 1200 µM)
